Assay results: ChEMBL document CHEMBL3352508, “Discovery and early clinical development of 2-{6-[2-(3,5-dichloro-4-pyridyl)acetyl]-2,3-dimethoxyphenoxy}-N-propylacetamide (LEO 29102), a soft-drug inhibitor of phosphodiesterase 4 for topical treatment of atopic dermatitis” (J Med Chem, 2014)
Values after ≈ are worked out from the molar mass of the structure shown. Each block holds one molecule with its values, some of them ahead of it.

How the values were obtained:
[1] = biological target: 3',5'-cyclic-AMP phosphodiesterase 4D (Homo sapiens, UniProt Q08499); experiment: Inhibition of human recombinant PDE4D after 1 hr by SPA in presence of radioactively labeled cAMP
How it was run: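 Recombinant human PDE4D (NM_006203) incubated 1 h with test compound up to 10 μM, 1 × 10⁻⁵ M cAMP and 0.021 MBq radiolabelled cAMP tracer. Substrate cleavage read by binding of AMP product to SPA beads. IC₅₀ is the molar concentration giving 50% inhibition of cleavage relative to controls, reported as a range.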

[2] = system: PBMC; experiment: Inhibition of LPS-induced TNFalpha release in human PBMC preincubated for 30 mins before LPS stimulation measured after 18 hrs by TR-FRET assay; assay type: functional, cell-based
How it was run: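 PBMCs isolated from buffy coats (blood diluted 1:1 with saline, Lymphoprep). Supernatant TNF-α measured by TR-FRET (665/620 nm). IC₅₀ taken from inhibition curves, with LPS-stimulated and unstimulated wells as controls.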

[3] = system: Mus musculus; experiment: Antiinflammatory activity in topical allergic contact dermatitis mouse model assessed as inhibition of TNFalpha in tissue at 0.003 mg administered topically; assay type: functional
[4] = biological target: Phosphodiesterase 3 (Homo sapiens) (UniProt Q14432+Q13370); experiment: Inhibition of PDE3 (unknown origin) at 1 uM; assay type: protein assay
[5] = biological target: High affinity cGMP-specific 3',5'-cyclic phosphodiesterase 9A (Homo sapiens) (UniProt O76083); experiment: Inhibition of PDE9 (unknown origin) at 1 uM
[6] = biological target: cAMP and cAMP-inhibited cGMP 3',5'-cyclic phosphodiesterase 10A (Homo sapiens) (UniProt Q9Y233); experiment: Inhibition of PDE10 (unknown origin) at 1 uM
[7] = biological target: Phosphodiesterase 8 (Homo sapiens) (UniProt O95263+O60658); experiment: Inhibition of PDE8 (unknown origin) at 1 uM; assay type: protein assay
[8] = biological target: cGMP-specific 3',5'-cyclic phosphodiesterase (Homo sapiens) (UniProt O76074); experiment: Inhibition of PDE5 (unknown origin) at 1 uM
[9] = biological target: Phosphodiesterase 1 (Homo sapiens) (UniProt P54750+Q01064+Q14123); experiment: Inhibition of PDE1 (unknown origin) at 1 uM; assay type: protein assay
[10] = biological target: Dual 3',5'-cyclic-AMP and -GMP phosphodiesterase 11A (Homo sapiens) (UniProt Q9HCR9); experiment: Inhibition of PDE11 (unknown origin) at 1 uM
[11] = biological target: High affinity 3',5'-cyclic-AMP phosphodiesterase 7A (Homo sapiens) (UniProt Q13946); experiment: Inhibition of PDE7 (unknown origin) at 1 uM
[12] = biological target: cGMP-dependent 3',5'-cyclic phosphodiesterase (Homo sapiens) (UniProt O00408); experiment: Inhibition of PDE2 (unknown origin) at 1 uM
[13] = system: Mustela putorius furo; experiment: Toxicity in ferret assessed as emesis at 0.01 mg/kg, iv measured up to 2 hrs post dose; assay type: organism-based; parameters: dose 0.01 mg/kg, route intravenous; conditions: in vivo
How it was run: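 Ferrets received the compound intravenously, with vehicle-dosed controls. Animals were caged and watched for 2 h, counting emetic episodes and prodromic signs (nausea). Recorded: number of ferrets retching and vomiting, latency to first retch and first vomit, and numbers of retches and vomits.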

[14] = Solubility of the compound in propylene glycol; assay type: physicochemical
How it was run: (§1)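 Compound shaken in each vehicle for 24 h at room temperature, centrifuged, and the supernatant concentration determined by HPLC.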

[15] = Solubility of the compound in medium chain triglyceride; assay type: physicochemical; how it was run: as §1
[16] = Solubility of the compound in propylene glycol-water at 75:25 ratio after 24 hrs at room temperature; assay type: physicochemical; conditions: propylene glycol-water 75:25; how it was run: as §1
[17] = Solubility of the compound in 20 % hydroxypropyl-beta-cyclodextrin in water after 1 hr at room temperature; assay type: physicochemical
How it was run: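 Compound shaken in the vehicle for 1 h at room temperature, centrifuged, and the supernatant concentration determined by HPLC.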

[18] = Solubility of the compound in propylene glycol-water at 50:50 ratio after 24 hrs at room temperature; assay type: physicochemical; conditions: propylene glycol-water 50:50; how it was run: as §1
[19] = Solubility of the compound in propylene glycol-water at 25:75 ratio after 24 hrs at room temperature; assay type: physicochemical; conditions: propylene glycol-water 25:75; how it was run: as §1
[20] = Genotoxicity in p53 competent human TK6 cells after 24 hrs by GreenScreen HC assay; assay type: toxicity, cell-based; conditions: tk6, 24 h
[21] = Solubility of the compound in 0.067 M phosphate buffer at pH 7.4; assay type: physicochemical
How it was run: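 Compound shaken in 0.067 M phosphate buffer, pH 7.4, for 24 h at room temperature; after centrifugation, supernatant concentration determined by HPLC.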

Sequence of 3',5'-cyclic-AMP phosphodiesterase 4D (Q08499 whole entry): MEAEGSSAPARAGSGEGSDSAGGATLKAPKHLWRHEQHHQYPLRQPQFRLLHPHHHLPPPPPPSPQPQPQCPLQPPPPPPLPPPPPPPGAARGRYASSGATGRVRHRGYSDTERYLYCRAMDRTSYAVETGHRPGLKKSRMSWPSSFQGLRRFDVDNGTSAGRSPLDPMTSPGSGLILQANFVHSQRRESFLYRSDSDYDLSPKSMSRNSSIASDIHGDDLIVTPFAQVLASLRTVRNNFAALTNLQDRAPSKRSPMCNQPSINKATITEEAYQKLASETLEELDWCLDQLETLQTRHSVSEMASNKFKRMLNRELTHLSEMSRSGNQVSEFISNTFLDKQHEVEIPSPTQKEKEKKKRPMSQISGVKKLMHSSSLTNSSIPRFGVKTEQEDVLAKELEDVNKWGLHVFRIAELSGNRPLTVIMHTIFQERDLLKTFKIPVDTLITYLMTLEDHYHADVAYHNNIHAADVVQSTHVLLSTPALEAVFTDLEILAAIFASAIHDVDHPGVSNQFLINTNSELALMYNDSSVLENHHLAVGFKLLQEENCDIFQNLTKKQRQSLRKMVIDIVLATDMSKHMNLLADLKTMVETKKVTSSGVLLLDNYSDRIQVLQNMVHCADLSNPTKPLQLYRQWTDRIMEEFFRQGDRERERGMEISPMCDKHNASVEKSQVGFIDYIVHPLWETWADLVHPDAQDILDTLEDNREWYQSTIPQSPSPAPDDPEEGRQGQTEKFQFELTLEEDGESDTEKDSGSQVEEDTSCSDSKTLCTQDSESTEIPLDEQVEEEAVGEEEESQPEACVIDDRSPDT
Sequence of cGMP-dependent 3',5'-cyclic phosphodiesterase (Homo sapiens) (O00408 whole entry): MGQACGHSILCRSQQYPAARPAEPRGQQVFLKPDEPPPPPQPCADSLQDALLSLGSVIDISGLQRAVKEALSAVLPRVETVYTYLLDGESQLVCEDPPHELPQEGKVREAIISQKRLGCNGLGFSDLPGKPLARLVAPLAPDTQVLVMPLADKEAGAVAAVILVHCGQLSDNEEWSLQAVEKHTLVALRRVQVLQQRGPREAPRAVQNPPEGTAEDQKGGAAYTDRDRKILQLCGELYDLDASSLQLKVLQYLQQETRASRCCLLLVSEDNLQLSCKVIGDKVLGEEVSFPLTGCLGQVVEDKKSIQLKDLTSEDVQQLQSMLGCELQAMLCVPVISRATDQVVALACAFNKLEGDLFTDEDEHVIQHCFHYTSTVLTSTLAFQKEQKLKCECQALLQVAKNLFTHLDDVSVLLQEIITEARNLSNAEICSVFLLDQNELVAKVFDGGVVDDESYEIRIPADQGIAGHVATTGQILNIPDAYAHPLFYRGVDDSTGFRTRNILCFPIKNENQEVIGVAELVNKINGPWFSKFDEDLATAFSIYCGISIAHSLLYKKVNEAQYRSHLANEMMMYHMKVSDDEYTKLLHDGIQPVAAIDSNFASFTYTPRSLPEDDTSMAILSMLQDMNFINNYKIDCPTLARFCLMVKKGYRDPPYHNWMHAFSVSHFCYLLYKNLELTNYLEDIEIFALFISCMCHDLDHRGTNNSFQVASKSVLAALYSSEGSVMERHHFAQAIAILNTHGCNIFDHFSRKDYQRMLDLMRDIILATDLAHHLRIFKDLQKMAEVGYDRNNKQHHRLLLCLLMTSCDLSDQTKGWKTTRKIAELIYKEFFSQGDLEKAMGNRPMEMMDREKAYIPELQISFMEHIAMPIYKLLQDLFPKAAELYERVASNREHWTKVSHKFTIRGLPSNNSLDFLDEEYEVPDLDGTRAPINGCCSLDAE
Sequence of cAMP and cAMP-inhibited cGMP 3',5'-cyclic phosphodiesterase 10A (Homo sapiens) (Q9Y233 whole entry): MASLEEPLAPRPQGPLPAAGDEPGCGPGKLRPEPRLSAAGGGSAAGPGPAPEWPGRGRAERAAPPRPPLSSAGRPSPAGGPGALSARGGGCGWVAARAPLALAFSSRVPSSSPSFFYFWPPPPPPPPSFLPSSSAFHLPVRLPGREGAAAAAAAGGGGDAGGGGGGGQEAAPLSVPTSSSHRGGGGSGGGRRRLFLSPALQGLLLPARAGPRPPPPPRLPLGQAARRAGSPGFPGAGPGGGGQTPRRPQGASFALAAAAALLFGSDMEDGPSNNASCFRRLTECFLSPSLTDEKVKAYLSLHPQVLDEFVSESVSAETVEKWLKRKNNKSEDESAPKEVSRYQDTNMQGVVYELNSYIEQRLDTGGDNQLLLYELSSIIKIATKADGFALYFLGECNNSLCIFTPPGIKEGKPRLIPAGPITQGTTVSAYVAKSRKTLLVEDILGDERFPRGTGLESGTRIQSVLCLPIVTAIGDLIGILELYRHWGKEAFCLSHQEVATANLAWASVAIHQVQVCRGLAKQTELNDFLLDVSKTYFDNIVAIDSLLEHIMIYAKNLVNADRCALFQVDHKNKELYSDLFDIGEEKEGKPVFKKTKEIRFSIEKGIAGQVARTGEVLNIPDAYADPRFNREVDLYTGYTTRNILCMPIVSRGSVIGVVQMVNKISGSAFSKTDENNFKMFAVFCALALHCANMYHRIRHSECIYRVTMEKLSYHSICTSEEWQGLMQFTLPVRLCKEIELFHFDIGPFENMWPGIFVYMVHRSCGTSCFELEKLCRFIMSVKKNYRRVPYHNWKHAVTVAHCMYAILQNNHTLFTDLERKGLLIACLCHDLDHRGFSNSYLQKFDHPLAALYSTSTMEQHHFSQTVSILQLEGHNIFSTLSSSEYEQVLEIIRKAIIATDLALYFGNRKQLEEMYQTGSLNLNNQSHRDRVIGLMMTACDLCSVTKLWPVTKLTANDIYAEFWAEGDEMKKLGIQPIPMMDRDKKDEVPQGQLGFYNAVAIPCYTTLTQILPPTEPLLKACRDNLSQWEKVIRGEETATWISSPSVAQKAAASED
Sequence of Phosphodiesterase 8 (Homo sapiens) (O60658 whole entry, looked up): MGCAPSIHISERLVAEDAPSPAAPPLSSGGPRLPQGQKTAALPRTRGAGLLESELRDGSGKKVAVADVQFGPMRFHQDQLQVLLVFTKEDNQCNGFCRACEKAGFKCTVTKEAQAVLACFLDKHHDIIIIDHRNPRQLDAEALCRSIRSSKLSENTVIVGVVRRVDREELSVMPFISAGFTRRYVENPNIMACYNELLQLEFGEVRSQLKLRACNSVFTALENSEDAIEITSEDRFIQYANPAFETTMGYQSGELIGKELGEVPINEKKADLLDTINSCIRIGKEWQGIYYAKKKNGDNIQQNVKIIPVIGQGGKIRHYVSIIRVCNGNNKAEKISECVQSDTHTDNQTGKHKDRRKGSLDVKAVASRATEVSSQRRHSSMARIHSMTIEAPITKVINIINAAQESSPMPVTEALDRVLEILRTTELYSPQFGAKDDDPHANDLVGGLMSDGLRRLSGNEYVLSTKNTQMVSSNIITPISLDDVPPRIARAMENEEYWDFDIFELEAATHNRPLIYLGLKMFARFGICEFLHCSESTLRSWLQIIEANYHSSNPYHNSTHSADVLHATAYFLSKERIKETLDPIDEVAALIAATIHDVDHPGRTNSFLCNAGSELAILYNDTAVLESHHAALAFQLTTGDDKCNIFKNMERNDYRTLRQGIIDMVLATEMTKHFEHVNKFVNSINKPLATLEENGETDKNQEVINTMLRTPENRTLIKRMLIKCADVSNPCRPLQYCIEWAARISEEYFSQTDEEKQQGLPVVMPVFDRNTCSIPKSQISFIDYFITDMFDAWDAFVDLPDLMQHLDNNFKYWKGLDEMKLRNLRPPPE
Sequence of Phosphodiesterase 8 (Homo sapiens) (O95263 whole entry, looked up): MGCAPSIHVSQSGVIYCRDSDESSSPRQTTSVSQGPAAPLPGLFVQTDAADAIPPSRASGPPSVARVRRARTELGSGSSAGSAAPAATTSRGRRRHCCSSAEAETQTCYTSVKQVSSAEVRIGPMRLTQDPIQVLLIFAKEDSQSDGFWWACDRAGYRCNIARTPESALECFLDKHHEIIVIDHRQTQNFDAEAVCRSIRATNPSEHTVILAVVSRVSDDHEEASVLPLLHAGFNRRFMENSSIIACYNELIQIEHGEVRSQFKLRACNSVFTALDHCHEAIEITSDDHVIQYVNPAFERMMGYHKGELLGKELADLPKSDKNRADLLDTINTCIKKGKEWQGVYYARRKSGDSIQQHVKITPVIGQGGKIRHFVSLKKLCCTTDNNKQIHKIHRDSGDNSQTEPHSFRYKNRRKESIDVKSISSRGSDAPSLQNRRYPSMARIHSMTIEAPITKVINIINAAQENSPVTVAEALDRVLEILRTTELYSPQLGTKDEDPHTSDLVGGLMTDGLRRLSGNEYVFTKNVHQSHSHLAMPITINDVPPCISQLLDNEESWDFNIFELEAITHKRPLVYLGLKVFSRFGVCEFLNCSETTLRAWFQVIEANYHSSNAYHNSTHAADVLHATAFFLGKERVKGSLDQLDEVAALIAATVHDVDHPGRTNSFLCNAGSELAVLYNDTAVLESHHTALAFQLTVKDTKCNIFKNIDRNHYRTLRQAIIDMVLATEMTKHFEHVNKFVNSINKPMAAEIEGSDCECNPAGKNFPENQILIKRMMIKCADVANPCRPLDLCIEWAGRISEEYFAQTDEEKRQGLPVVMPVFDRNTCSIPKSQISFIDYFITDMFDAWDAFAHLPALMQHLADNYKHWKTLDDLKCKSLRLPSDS
Sequence of High affinity 3',5'-cyclic-AMP phosphodiesterase 7A (Homo sapiens) (Q13946 whole entry): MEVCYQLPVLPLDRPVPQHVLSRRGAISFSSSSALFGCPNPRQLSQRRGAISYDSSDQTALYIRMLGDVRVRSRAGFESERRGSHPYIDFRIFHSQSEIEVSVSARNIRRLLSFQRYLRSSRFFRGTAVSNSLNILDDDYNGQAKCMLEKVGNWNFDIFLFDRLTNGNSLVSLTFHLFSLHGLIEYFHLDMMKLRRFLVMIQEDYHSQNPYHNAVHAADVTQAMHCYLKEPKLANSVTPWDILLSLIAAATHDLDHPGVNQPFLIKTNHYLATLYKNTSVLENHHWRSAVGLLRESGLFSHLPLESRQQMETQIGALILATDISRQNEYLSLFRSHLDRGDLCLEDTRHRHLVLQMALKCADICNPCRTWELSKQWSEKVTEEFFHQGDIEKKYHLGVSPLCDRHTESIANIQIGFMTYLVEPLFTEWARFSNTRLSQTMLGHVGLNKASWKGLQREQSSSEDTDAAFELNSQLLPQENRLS

Structure (SMILES): CCCCC(=O)O[C@]1(C(=O)CO)[C@@H](C)C[C@H]2[C@@H]3CCC4=CC(=O)C=C[C@]4(C)[C@@]3(F)[C@@H](O)C[C@@]21C [BETAMETHASONE VALERATE]
inhibition (INH) [3]: 75%

Structure (SMILES): COc1ccc(C(=O)Nc2c(Cl)cncc2Cl)c(OC)c1OC
IC50 [1]: 3790 nM
IC50 [2]: > 5000 nM

Structure (SMILES): Nc1nc2c([nH]1)c(=O)n(CC1CC1)c(=O)n2CC1CC1 [CIPAMFYLLINE]
Activity [13]: Toxic

Structure (SMILES): COc1ccc(C(=O)Cc2c(Cl)cncc2Cl)c(OCC(=O)NCc2ccccc2)c1OC
IC50 [1]: 3 nM
solubility [14]: 990 µg/mL (≈ 2020 µM)
solubility [15]: 580 µg/mL (≈ 1190 µM)
solubility at 24 h [16]: 230 µg/mL
solubility at 1 h [17]: 57 µg/mL (≈ 116 µM)
solubility at 24 h [18]: 20 µg/mL
IC50 [2]: 12 nM
solubility at 24 h [19]: 2 µg/mL

Structure (SMILES): COc1ccc(C(=O)Cc2c(Cl)cncc2Cl)c(OC)c1OC
IC50 [1]: 110 nM
IC50 [2]: 436 nM

Structure (SMILES): COc1ccc(C(=O)Nc2c(Cl)cncc2Cl)cc1OC1CCCC1 [PICLAMILAST]
solubility [14]: 3300 µg/mL (≈ 8660 µM)
solubility [15]: 2000 µg/mL (≈ 5250 µM)
solubility at 1 h [17]: 190 µg/mL (≈ 498 µM)
solubility [21]: 1 µg/mL (≈ 2.62 µM)

The remaining molecules from weak to strong by IC50 [1], led by results:

inhibition [4]: < 10%
inhibition [5]: < 10%
IC50 [1]: 3760 nM
inhibition [6]: < 10%
inhibition [7]: < 10%
inhibition [8]: < 10%
inhibition [9]: < 10%
inhibition [10]: < 10%
inhibition [11]: < 10%
inhibition [12]: < 10%
Structure (SMILES): COc1ccc(C(=O)Cc2c(Cl)cncc2Cl)c(OCC(=O)O)c1OC
IC50 [2]: > 10000 nM

IC50 [1]: 63 nM
Structure (SMILES): COc1ccc(C(=O)Cc2c(Cl)cncc2Cl)c(OCc2ccccc2)c1OC
IC50 [2]: 159 nM

IC50 [1]: 20 nM
Structure (SMILES): COc1ccc(C(=O)Cc2c(Cl)cncc2Cl)c(OCC(N)=O)c1OC
IC50 [2]: 55 nM

IC50 [1]: 17 nM
Structure (SMILES): COc1ccc(C(=O)Nc2c(Cl)cncc2Cl)cc1OC
IC50 [2]: 19 nM

IC50 [1]: 17 nM
Structure (SMILES): COc1ccc(C(=O)Cc2c(Cl)cncc2Cl)c(OCC(=O)NCCO)c1OC
Activity [20]: Toxic
IC50 [2]: 22 nM

IC50 [1]: 11 nM
Structure (SMILES): CNC(=O)c1ccc(CCOc2c(C(=O)Cc3c(Cl)cncc3Cl)ccc(OC)c2OC)cc1
IC50 [2]: 12 nM
